≈ marks a conversion by molar mass, not a printed value.
Legend:
Format in all cases: functional
Rhizopus arrhizus [1] = assay: Antifungal activity against Rhizopus oryzae MTCC 262 at 100 ug/ml after 48 hrs by agar cup diffusion method; settings: MTCC 262, 48 h, read-out: DIZ
Summary of the method: (§1)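 Agar cup diffusion on autoclaved potato dextrose agar plates. Each plate was spread with 0.5 ml of a week-old culture, and test solutions at 30 and 100 per ml were added to cups. Plates were held at 28 °C for 48 h, and inhibition zone diameters were read in mm. Acetone served as the solvent control and amphotericin-B as the reference.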

Staphylococcus aureus = assay: Antibacterial activity against Staphylococcus aureus MTCC 96 by broth dilution method
Summary of the method: (§2)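 MIC by broth dilution in nutrient broth. Test bacteria were kept on nutrient agar slants and subcultured in Petri dishes before testing.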

Aspergillus flavus [2] = assay: Antifungal activity against Aspergillus flavus MTCC 277 at 100 ug/ml after 48 hrs by agar cup diffusion method; settings: MTCC 277, 48 h, read-out: DIZ; summary of the method: as §1
Candida albicans [3] = assay: Antifungal activity against Candida albicans MTCC 227 at 100 ug/ml after 48 hrs by agar cup diffusion method; settings: MTCC 227, 48 h, read-out: DIZ; summary of the method: as §1
Aspergillus niger [4] = assay: Antifungal activity against Aspergillus niger MTCC 1344 at 30 ug/ml after 48 hrs by agar cup diffusion method; settings: MTCC 1344, 48 h, read-out: DIZ; summary of the method: as §1
Pseudomonas aeruginosa = assay: Antibacterial activity against Pseudomonas aeruginosa MTCC 741 by broth dilution method; summary of the method: as §2
Escherichia coli = assay: Antibacterial activity against Escherichia coli MTCC 443 by broth dilution method; summary of the method: as §2
Bacillus subtilis = assay: Antibacterial activity against Bacillus subtilis MTCC 441 by broth dilution method; summary of the method: as §2
[5] = tested on: Staphylococcus epidermidis; assay: Antibacterial activity against Staphylococcus epidermidis MTCC 435 by broth dilution method; summary of the method: as §2
Candida albicans [6] = assay: Antifungal activity against Candida albicans MTCC 227 at 30 ug/ml after 48 hrs by agar cup diffusion method; settings: MTCC 227, 48 h, read-out: DIZ; summary of the method: as §1
Aspergillus niger [7] = assay: Antifungal activity against Aspergillus niger MTCC 1344 at 100 ug/ml after 48 hrs by agar cup diffusion method; settings: MTCC 1344, 48 h, read-out: DIZ; summary of the method: as §1
Saccharomyces cerevisiae [8] = assay: Antifungal activity against Saccharomyces cerevisiae MTCC 36 at 100 ug/ml after 48 hrs by agar cup diffusion method; settings: MTCC 36, 48 h, read-out: DIZ; summary of the method: as §1
Diutina rugosa [9] = assay: Antifungal activity against Candida rugosa NCIM 3462 at 100 ug/ml after 48 hrs by agar cup diffusion method; settings: NCIM 3462, 48 h, read-out: DIZ; summary of the method: as §1
Diutina rugosa [10] = assay: Antifungal activity against Candida rugosa NCIM 3462 at 30 ug/ml after 48 hrs by agar cup diffusion method; settings: NCIM 3462, 48 h, read-out: DIZ; summary of the method: as §1
Rhizopus arrhizus [11] = assay: Antifungal activity against Rhizopus oryzae MTCC 262 at 30 ug/ml after 48 hrs by agar cup diffusion method; settings: MTCC 262, 48 h, read-out: DIZ; summary of the method: as §1
Aspergillus flavus [12] = assay: Antifungal activity against Aspergillus flavus MTCC 277 at 30 ug/ml after 48 hrs by agar cup diffusion method; settings: MTCC 277, 48 h, read-out: DIZ; summary of the method: as §1
Saccharomyces cerevisiae [13] = assay: Antifungal activity against Saccharomyces cerevisiae MTCC 36 at 30 ug/ml after 48 hrs by agar cup diffusion method; settings: MTCC 36, 48 h, read-out: DIZ; summary of the method: as §1
Diutina rugosa [14] = assay: Antifungal activity against Candida rugosa NCIM 3462 at 50 ug/ml after 48 hrs by agar cup diffusion method; settings: NCIM 3462, 48 h, read-out: DIZ
Summary of the method: (§3)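 Amphotericin-B reference at 50 per ml in the agar cup assay on potato dextrose agar. Plates were spread with 0.5 ml of a week-old fungal culture, incubated at 28 °C for 48 h, and inhibition zone diameter was read in mm. Acetone served as the negative control.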

Rhizopus arrhizus [15] = assay: Antifungal activity against Rhizopus oryzae MTCC 262 at 50 ug/ml after 48 hrs by agar cup diffusion method; settings: MTCC 262, 48 h, read-out: DIZ; summary of the method: as §3
Saccharomyces cerevisiae [16] = assay: Antifungal activity against Saccharomyces cerevisiae MTCC 36 at 50 ug/ml after 48 hrs by agar cup diffusion method; settings: MTCC 36, 48 h, read-out: DIZ; summary of the method: as §3
Aspergillus flavus [17] = assay: Antifungal activity against Aspergillus flavus MTCC 277 at 50 ug/ml after 48 hrs by agar cup diffusion method; settings: MTCC 277, 48 h, read-out: DIZ; summary of the method: as §3
Candida albicans [18] = assay: Antifungal activity against Candida albicans MTCC 227 at 50 ug/ml after 48 hrs by agar cup diffusion method; settings: MTCC 227, 48 h, read-out: DIZ; summary of the method: as §3
Aspergillus niger [19] = assay: Antifungal activity against Aspergillus niger MTCC 1344 at 50 ug/ml after 48 hrs by agar cup diffusion method; settings: MTCC 1344, 48 h, read-out: DIZ
Summary of the method: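 Agar cup diffusion on potato dextrose agar plates. 0.5 ml of a week-old A. niger culture spread over the solidified agar, then test solutions added to cups. Acetone served as negative control and amphotericin-B as positive control. Plates kept at 28 °C for 48 h. Read-out was inhibition zone diameter in mm.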

SMILES | MIC (Staphylococcus aureus) | MIC (Pseudomonas aeruginosa) | MIC (Escherichia coli) | MIC (Bacillus subtilis) | MIC [5] | zone of inhibition at 100 µg/mL (Rhizopus arrhizus [1]) | zone of inhibition at 100 µg/mL (Aspergillus flavus [2]) | zone of inhibition at 100 µg/mL (Candida albicans [3]) | zone of inhibition at 30 µg/mL (Aspergillus niger [4]) | zone of inhibition at 30 µg/mL (Candida albicans [6]) | zone of inhibition at 100 µg/mL (Aspergillus niger [7]) | zone of inhibition at 100 µg/mL (Saccharomyces cerevisiae [8]) | zone of inhibition at 100 µg/mL (Diutina rugosa [9]) | other results
O=c1c2ccccc2nc(-c2ccccc2)n1Cc1cn(CCC(F)(F)C(F)(F)C(F)(F)C(F)(F)C(F)(F)C(F)(F)C(F)(F)C(F)(F)F)nn1 | 75 µg/mL (≈ 100 µM) | 75 µg/mL (≈ 100 µM) | 15 µg/mL (≈ 20 µM) | 150 µg/mL (≈ 200 µM) | 75 µg/mL (≈ 100 µM) | 10 mm | 9 mm | 9 mm | – | – | 9 mm | 9 mm | 10 mm | –
O=c1c2ccccc2nc(C(F)(F)F)n1Cc1cn(CCC(F)(F)C(F)(F)C(F)(F)C(F)(F)C(F)(F)C(F)(F)C(F)(F)C(F)(F)F)nn1 | 75 µg/mL (≈ 101 µM) | 75 µg/mL (≈ 101 µM) | 75 µg/mL (≈ 101 µM) | 75 µg/mL (≈ 101 µM) | 75 µg/mL (≈ 101 µM) | – | 9 mm | 9 mm | 7 mm | 7 mm | 9 mm | 9 mm | – | –
C[C@@H]1[C@H](O)[C@@H](C)/C=C/C=C/C=C/C=C/C=C/C=C/C=C/[C@H](O[C@@H]2O[C@H](C)[C@@H](O)[C@H](N)[C@@H]2O)C[C@@H]2O[C@](O)(C[C@@H](O)C[C@@H](O)[C@H](O)CC[C@@H](O)C[C@@H](O)CC(=O)O[C@H]1C)C[C@H](O)[C@H]2C(=O)O [AMPHOTERICIN B] | – | – | – | – | – | – | – | – | – | – | – | – | – | zone of inhibition at 50 µg/mL (Diutina rugosa [14]): 22 mm; zone of inhibition at 50 µg/mL (Rhizopus arrhizus [15]): 24 mm; zone of inhibition at 50 µg/mL (Saccharomyces cerevisiae [16]): 22 mm; zone of inhibition at 50 µg/mL (Aspergillus flavus [17]): 25 mm; zone of inhibition at 50 µg/mL (Candida albicans [18]): 23.5 mm; zone of inhibition at 50 µg/mL (Aspergillus niger [19]): 25 mm
CC1(C)S[C@@H]2[C@H](NC(=O)Cc3ccccc3)C(=O)N2[C@H]1C(=O)O [PENICILLIN G] | 6.25 µg/mL (≈ 18.7 µM) | 12.5 µg/mL (≈ 37.4 µM) | 6.25 µg/mL (≈ 18.7 µM) | 1.53 µg/mL (≈ 4.56 µM) | 3.12 µg/mL (≈ 9.35 µM) | – | – | – | – | – | – | – | – | –
CN[C@@H]1[C@H](O[C@H]2[C@H](O[C@H]3[C@H](O)[C@@H](O)[C@H](N=C(N)N)[C@@H](O)[C@@H]3N=C(N)N)O[C@@H](C)[C@]2(O)C=O)O[C@@H](CO)[C@H](O)[C@H]1O [STREPTOMYCIN] | 1.56 µg/mL (≈ 2.68 µM) | 3.12 µg/mL (≈ 5.37 µM) | 3.12 µg/mL (≈ 5.37 µM) | 6.25 µg/mL (≈ 10.7 µM) | 1.56 µg/mL (≈ 2.69 µM) | – | – | – | – | – | – | – | – | –

More lines, main results first:

MIC (Staphylococcus aureus) | MIC (Pseudomonas aeruginosa) | MIC (Escherichia coli) | MIC (Bacillus subtilis) | MIC [5] | SMILES | zone of inhibition at 100 µg/mL (Rhizopus arrhizus [1]) | zone of inhibition at 100 µg/mL (Aspergillus flavus [2]) | zone of inhibition at 100 µg/mL (Candida albicans [3]) | zone of inhibition at 30 µg/mL (Aspergillus niger [4]) | zone of inhibition at 30 µg/mL (Candida albicans [6]) | zone of inhibition at 100 µg/mL (Aspergillus niger [7]) | zone of inhibition at 100 µg/mL (Saccharomyces cerevisiae [8]) | zone of inhibition at 100 µg/mL (Diutina rugosa [9]) | other results
9.38 µg/mL (≈ 12.5 µM) | 37.5 µg/mL (≈ 50 µM) | 75 µg/mL (≈ 100 µM) | 37.5 µg/mL (≈ 50 µM) | 9.38 µg/mL (≈ 12.5 µM) | FC(F)(F)C(F)(F)C(F)(F)C(F)(F)C(F)(F)C(F)(F)C(F)(F)C(F)(F)CCn1nncc1COc1nc(-c2ccccc2)nc2ccccc12 | 12 mm | 9 mm | 12 mm | 8 mm | 8 mm | 12 mm | 9 mm | 12 mm | –
37.5 µg/mL (≈ 144 µM) | 37.5 µg/mL (≈ 144 µM) | 75 µg/mL (≈ 288 µM) | 37.5 µg/mL (≈ 144 µM) | 37.5 µg/mL (≈ 144 µM) | C#CCn1c(-c2ccccc2)nc2ccccc2c1=O | 12 mm | 12 mm | 10 mm | 7 mm | 7 mm | 10 mm | 12 mm | 12 mm | zone of inhibition at 30 µg/mL (Diutina rugosa [10]): 8 mm; zone of inhibition at 30 µg/mL (Rhizopus arrhizus [11]): 8 mm; zone of inhibition at 30 µg/mL (Aspergillus flavus [12]): 9 mm; zone of inhibition at 30 µg/mL (Saccharomyces cerevisiae [13]): 9 mm
150 µg/mL (≈ 576 µM) | 150 µg/mL (≈ 576 µM) | 150 µg/mL (≈ 576 µM) | 150 µg/mL (≈ 576 µM) | 150 µg/mL (≈ 576 µM) | C#CCOc1nc(-c2ccccc2)nc2ccccc12 | – | – | 10 mm | 7 mm | 7 mm | 10 mm | – | – | –
